# From PubChem BioAssay
# Compounds with a hit are over-represented: about 5.1% of the library has one in this group of screens.
# APP 5'UTR act: APP 5'UTR luciferase reporter activation. SH-SY5Y APP 5'UTR luciferase reporter, luminescence; zero percent = DMSO vehicle wells. activation, % at 2 µM. actives 1% (n = 190,000). AID 1276;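 active means activation above a set limit, based on mean plus 3 SD of controls, cut at about 140% in these data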
# STAT3 blocker: STAT3 signaling inhibition | inhibition, % at 5.5 µM | actives 0.89% (n = 190,000) | U3A cells, IL-6 STAT3-luciferase reporter, luminescence; host cell line lacks STAT1;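 active means inhibition above the mean inhibition across all screened compounds plus 3 SD, cut at about 44% in these data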;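 further: 0% = DMSO only wells and 100% = 100 µM nifuroxazide control wells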
# STAT1 inh: inhibitors of IFN-gamma induced STAT1 signaling. AID 920. NIH 3T3 STAT1-luciferase reporter, luminescence. inhibition, % at 5.5 µM. actives 0.35% (n = 200,000);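 active means inhibition above a set limit, the mean inhibition across all tested compounds plus 3 SD, cut at about 34% in these data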;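 further: 0% = IFN-gamma with DMSO and 100% = IFN-gamma with 300 µM nifuroxazide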
# NF-kB expr up: raises NF-kB expression in human neuronal cells | NF-kB reporter expression; stronger effect = higher value | fold change at 12.5 µM | actives 1.6% (n = 190,000) | AID 1239; in the data active means fold change above about 3.3
# STAT3 act: STAT3 signaling activation. U3A cells, IL-6 STAT3-luciferase reporter, luminescence; 100% = signal with IL-6 EC80 alone. activation (% of control), % at 5.6 µM. actives 0.91% (n = 190,000);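 active means activation above the screen-wide mean of compound activation plus 3 SD, cut at about 130% in these data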;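 further: 0% = background luminescence of wells with medium and substrate only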
#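 Material: human STAT1-deficient U3A cells with stable STAT3-luciferase reporter / Probe or stimulus: IL-6 stimulus at 33 ng/mL final / Schedule: 1 h compound pre-exposure, 6 h IL-6 stimulation, 37 °C / Technique: luminescence / Read-out basis: percent of IL-6-only median luminescence / Control set: IL-6-only high control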
# STAT1 act: increases IFN-gamma driven STAT1 reporter signal; NIH 3T3 STAT1-luciferase reporter, luminescence; 100% = IFN-gamma alone, no compound; activation (% of control), % at 5.5 µM; actives 2.6% (n = 200,000);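 active means activation above the screen-wide mean activation plus 3 SD, cut at about 130% in these data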;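 further: raw ratio to IFN-gamma control signal so 100% means no change and 0% no light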
# The depositor's hits bear a star; . = not tested or not shown.
SMILES,APP 5'UTR act,STAT3 blocker,STAT1 inh,NF-kB expr up,STAT3 act,STAT1 act
Fc1cccc(F)c1CSc1nc2ccccc2[nH]1,155.7*,10.9,-48.2,7.22*,88.7,144.6*
O=C(Nc1ccc2c(c1)OCO2)c1cccc(Cl)c1,58.6,6.2,-31.1,2.87,98.3,128.7*
COC(=O)Nc1nc2ccc(Br)cc2s1,48.1,15.3,-13.9,1.45,91.2,112.7
Clc1cc(Cl)c(OCc2nc(-c3ccccn3)no2)cc1Cl,82.7,14.1,-35.1,5.23*,91.2,132.4*
O=C(Nc1cccc(F)c1)Nc1ccccn1,69.0,0.8,-51.9,2.74,101.6,147.5*
COCCn1c(C)cc(C(=O)COC(=O)c2ccc(NC(=O)CC#N)cc2)c1C,148.7*,-2.9,-36.5,1.1,106.4,133.8*
COc1ccc(CCNc2ncnc3c2oc2ccccc23)cc1OC,-12.2,79.8*,24.9,0.34,36.8,77.3
COC(=O)C1=C(C)NC(C)=C(C(=O)OC)C1c1ccc(N(C)C)cc1,-17.2,15.3,11.8,3.72*,95.1,89.3
CCCn1c(C)cc(C(=O)CSc2nc3ccccc3c(=O)n2Cc2ccco2)c1C,120.8,-8.1,-21.8,1.06,104.7,119.4
CC(C)CC(=O)Nc1ccc(-c2nc3ccccc3c(=O)[nH]2)cc1,183.8*,23.9,-42.2,1.28,79.5,139.7*
O=C(NCCN1CCOCC1)c1ccccc1[N+](=O)[O-],-9.0,21.3,-0.4,1.34,88.2,100.4
Cc1ccc(S(=O)(=O)N(CCC#N)CCN2CCCC2)cc1,7.6,7.1,4.6,1.18,101.5,95.8
COc1cc2c(=O)nc3n(c2cc1OC)C(c1ccccc1)N=C(N)N3 (stereo not drawn),10.0,7.2,-14.1,0.59,96.8,113.0
O=C(N/N=C/c1cn(-c2ccccc2)nc1-c1cc2ccccc2o1)c1ccncc1,187.8*,-20.6,-46.2,2.63,115.3,143.5*
Cc1cccc(OCCn2c(=O)n(C)c3ccccc32)c1,84.6,-19.5,-47.0,3.64*,120.0,142.7*
COc1ccc(-n2ncc3c(NCCCN4CCOCC4)ncnc32)cc1,84.7,-6.1,-38.2,0.74,107.8,135.1*
COc1ccc(C(=O)NCc2nc3ccccc3[nH]2)cc1OC,-5.4,12.0,-4.9,1.48,94.4,104.4
CC(C)CCSc1nc2ccccc2[nH]1,99.6,11.0,-31.0,1.07,91.1,129.2*
NS(=O)(=O)c1ccc(NC(=O)COC(=O)c2ccc3c(c2)OCCO3)cc1,15.2,-2.7,1.4,1.14,104.2,98.0
CCOC(=O)C1CCN(c2ncnc3c2cnn3-c2ccc(OC)cc2)CC1,18.6,14.9,-12.9,1.07,93.5,111.8
Cc1cc(C(=O)COC(=O)c2ccccc2O)c(C)n1Cc1cccs1,7.6,104.3*,74.7*,0.23,13.8,31.4
O=C(c1cc2ccccc2o1)N1CCN(c2ccccc2Cl)CC1,10.4,7.2,2.8,1.05,97.3,97.4
CN1CCc2c(sc3c2C(=O)NC(c2ccccc2)N3)C1 (stereo not drawn),-2.7,8.0,-6.8,0.8,100.4,106.2
COc1ccc(-n2nc([N+](=O)[O-])c(=NCc3ccco3)n2O)cc1,72.6,2.6,-48.5,2.23,99.5,143.2*
Cc1cc(C)nc(N(C#N)Cc2ccccc2)n1,6.7,-3.5,13.2,1.09,105.1,87.8
SMILES,APP 5'UTR act,STAT3 blocker,STAT1 inh,NF-kB expr up,STAT3 act,STAT1 act
NC(=O)C(=O)N/N=C1\CCc2ccccc21,41.3,-18.5,-33.8,1.49,116.2,131.3*
O=C(Nc1cccc(O)c1)c1cnn2cccnc12,.,4.2,-20.3,1.71,96.6,119.9
Cc1ccc2c(CN3CCC(C)CC3)cc(=O)oc2c1,77.9,-8.6,-41.2,4.08*,113.0,138.2*
O=C(NNC1=C(C(=O)C(F)(F)F)CCC1)c1ccccc1Cl,5.6,8.8,-4.6,0.98,90.4,104.2
CCOc1ccccc1-c1nc(-c2ccncc2)no1,-0.3,14.4,4.7,1.04,88.1,95.7
Cc1cc(C)c(C#N)c(SCc2nnc(-c3ccccc3[N+](=O)[O-])o2)n1,212.9*,-2.6,-42.5,3.24,107.5,139.5*
C/C(=N\Nc1ccc(Cl)c(C(=O)O)c1)c1cc2ccccc2o1,11.4,10.9,-16.2,0.99,97.2,113.5
